# HUVEC inhibit: inhibitors of human endothelial cell proliferation. HUVEC proliferation, CellTiter-Glo luminescence, 72 h; stronger effect = lower value. viability, % at 10 µM (by protocol). 86,000 tested, 1.1% active. AID 648;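 active = viability at or below 30%; inactive = viability above 30%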
# bCat KO growth: beta-catenin-lacking colon tumor cell growth suppression; viability, % at 10 µM; 140,000 tested, 1.5% active; HCT116 beta-catenin knockout viability, CellTiter-Glo, 60 h; stronger effect = lower value;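 active = viability at or under a set limit, the compound median less 4 SD, cut at about 6% in these data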
# Lung fibro prol: blocks proliferation of human lung fibroblasts | viability, % at 10 µM | 85,000 tested, 1.1% active | LL 47 human lung fibroblast viability, ATP luminescence; stronger effect = lower value;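 active = viability at or below 50% in the single dose screen; inactive = viability above 50%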;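 note: compound exposure lasted 72 h before the ATP readout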
#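 test system = LL 47 human lung fibroblasts | amount = 1,150 fibroblasts seeded per well | medium = 15% FBS in IMEM | times = overnight cell rest, 72 h compound treatment at 37 °C | measured by = CellTiter-Glo luminescence measuring cellular ATP | read-out = viability percentage against median untreated-cell control | benchmarks = cell-only wells, no compound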
# HCT116 PTEN-null: suppresses growth of cells with PTEN deletion; viability, % at 10 µM; AID 827; HCT116 PTEN-null viability, CellTiter-Glo, 60 h; stronger effect = lower value; 140,000 tested, 1.2% active;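 active = viability at or below a set limit, 4 SD under the median of all tested compounds, cut at about 3.7% in these data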;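 note: PTEN knockout HCT116 line with beta catenin targeted HCT116 as companion control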
# H69AR inhibit: growth inhibitors of human H69AR lung tumor cells; H69AR lung tumor viability, ATP luminescence, 72 h; stronger effect = lower value; viability, % at 10 µM; 85,000 tested, 6% active; AID 598;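 active = viability at or below 40%; inactive = viability above 40%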;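 note: multidrug resistant small cell line overexpressing MRP-1 efflux transporter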
# Hits are given with their value; – = inactive; · = no result shown. The entries come from a sample that favours hits as a whole.
SMILES,HUVEC inhibit,bCat KO growth,Lung fibro prol,HCT116 PTEN-null,H69AR inhibit
Cc1ccc(S(=O)(=O)Nc2ccccc2CNc2ccc(Br)cn2)cc1,·,–,·,–,·
COc1ccc2c(c1)Cc1sc(NC(=O)c3ccccc3)nc1-2,–,–,–,–,11
O=C(CN1CCN(S(=O)(=O)c2ccc(F)cc2)CC1)Nc1ccc2c(c1)OCCO2,–,–,–,–,–
CCCCOCCCNC(=O)c1cccs1,–,–,–,–,–
COc1ccccc1NS(=O)(=O)c1ccc(O)cc1,·,–,·,–,·
Cc1ccc(C(=O)CN2/C(=C(\O)c3ccccc3)C(=O)c3ccccc3S2(=O)=O)c(C)c1,–,–,–,–,24
CCOC(=O)c1c(C)c(C(=O)Nc2cc(OC)ccc2OC)c(C)n1CC,–,–,–,–,–
O=C(COC(=O)c1ccc(S(=O)(=O)NCc2ccco2)cc1)NC1CCCCCC1,·,–,·,–,·
O=C(NC1CCCCCC1)C1CCN(S(=O)(=O)c2ccc(F)cc2)CC1,–,–,–,–,32
Cc1ccc(C2Nc3ccccc3C(=O)N2Cc2ccco2)cc1 (centres undefined),–,–,–,–,29.8
Cc1nc2ccccc2n1CC(=O)OCC(=O)Nc1ccc2c(c1)OCCO2,–,–,–,–,–
Cc1oc2c(cc(NS(=O)(=O)c3cccs3)c3ccccc32)c1C(=O)OC(C)C,–,–,–,–,–
Nc1ncnc2c1CCC2,–,–,–,–,–
COc1ccc(N/N=C(\C#N)C(N)=O)cc1,·,–,·,–,·
Cc1c(Br)cc(C(=O)OC2CCN(C)CC2)c(C)c1C,–,–,–,–,3.8
CCn1cc(C(=O)OCC(=O)Nc2ccc(S(=O)(=O)N3CCCC3)cc2)c(=O)c2ccc(C)nc21,–,–,–,–,25.8
Cc1ccc(Oc2ccc(S(=O)(=O)N3CCOCC3)cc2C(N)=O)c(-n2nc3ccccc3n2)c1,–,–,–,–,31.4
CCOc1cc2nc(-c3ccc(OC)c(OC)c3)nc(N3CCOCC3)c2cc1OC,6.9,–,–,–,33.0
CCCCC(=O)Nc1ccc(C(=O)N2CCN(c3ccccc3OC)CC2)cc1,–,–,–,–,–
Cc1cnc(NC(=O)CCCc2nc3ccccc3s2)s1,30,–,35,–,–
O=C(CNC(=O)c1ccco1)OCc1cccc(Cl)c1,–,–,–,–,–
C#CCn1c(=NC(=O)c2ccc(S(=O)(=O)N3CCc4ccccc4C3)cc2)sc2cc(S(N)(=O)=O)ccc21,·,1.4,·,1.5,·
Cc1onc(-c2c(F)cccc2Cl)c1C(=O)N1CCc2ccccc21,–,–,–,–,30
O=C(Nc1ccc(O)c(-c2nc3ccccc3s2)c1)c1cc(=O)c2ccccc2o1,·,–,·,–,·
Clc1ccc(Nc2nc3ccccc3n3nnnc23)cc1,–,–,–,–,–
SMILES,HUVEC inhibit,bCat KO growth,Lung fibro prol,HCT116 PTEN-null,H69AR inhibit
CC1(C)Cc2c(c(N3CCOCC3)nc3sc4c(NCc5ccco5)nnnc4c23)CS1,–,–,–,–,37.0
COc1ccc(CC(=O)Nc2ccc(N3CCN(c4ccc(OC)cc4)CC3)c(C#N)c2)cc1,–,–,–,–,–
O=C(Nc1cccc(F)c1)NC1CC2CCCC(C1)N2C1CC1 (centres undefined),–,–,–,–,–
O=C(/C=C/c1ccc(Cl)cc1)c1cccnc1,–,0.5,24.8,0.7,38.3
COc1ccc(-n2c(N)c(C(=O)NCC3CCCO3)c3nc4ccccc4nc32)c(OC)c1 (centres undefined),–,–,–,–,40
O=C(CSc1nnnn1-c1ccc2c(c1)OCO2)NCc1ccccc1,–,–,–,–,19
O=C(CSc1ccc2c(c1)OCCO2)Nc1ccc(Cl)cn1,19,–,–,–,–
CCOC(=O)c1ccccc1NS(=O)(=O)c1ccc(OCC)cc1,–,–,–,–,13
Cc1noc(C)c1C(=O)N1CCc2ccccc21,–,–,–,–,–
CCOc1cc(CNC2CCCC2)cc(Cl)c1OCc1ccc(F)cc1,·,0.9,·,0.9,·
CCOc1ccccc1OCCN1CCC(Cc2ccccc2)CC1,·,–,·,–,·
c1ccc(CCc2ccccc2-c2nc(-c3ccccn3)no2)cc1,–,–,–,–,34
COc1cccc2sc(Nc3nc(-c4ccccn4)cs3)nc12,·,4.3,·,2.6,·
O=C1Nc2ccccc2/C1=C/C(=O)c1cccs1,–,2.0,34,1.6,0.7
CCCCC1CC1C(=O)Nc1ccc(OC)c(OC)c1 (centres undefined),–,–,–,–,–
Cc1cc(-n2c(SCC(=O)NCc3cccs3)nc3n[nH]c(C)c3c2=N)ccc1Cl,–,–,–,·,24
CC(=O)SC(C)CC(=O)Nc1ccccc1 (centres undefined),–,–,–,–,–
COc1cccc(-c2nn(-c3ccccc3)cc2C(=O)n2nnc3ccccc32)c1,–,–,–,–,19
COc1cc2cc(CN(C(=O)NC3CCCCC3)C3CCCC3)c(=O)[nH]c2cc1OC,–,–,–,–,–
COc1cc([N+](=O)[O-])ccc1N/C=C/C(=O)c1cccs1,29,–,–,–,–
CC(=O)Nc1ccc(S(=O)(=O)CCC#N)cc1,–,–,–,–,–
CCOCC(O)CNc1ccccc1 (centres undefined),·,–,·,–,·
CCC(CC)C(=O)Nc1cc(C)c2c(=O)oc3ccccc3c2n1,–,–,–,–,–
CCOC(=O)c1c(C)[nH]c(C(=O)OCC(=O)Nc2cc(C)ccc2OC)c1C,–,2.2,23,–,16
c1ccc(-n2nnnc2Sc2ncnc3sc4c(c23)CCCC4)cc1,·,4.5,·,–,·
SMILES,HUVEC inhibit,bCat KO growth,Lung fibro prol,HCT116 PTEN-null,H69AR inhibit
Cc1ccc(NC(=O)CSc2nnc(Cn3c(=O)sc4ccccc43)n2C)cc1Cl,–,–,–,–,29
Cc1c(N(C)C(=O)C2CCCN2S(=O)(=O)c2ccccc2)c(=O)n(-c2ccccc2)n1C (centres undefined),–,–,–,–,–
CCOc1ccc(CN2CCN(c3cc(C)nc4c5c(C)cc(C)nc5nn34)CC2)cc1,–,–,–,–,32
Cc1c(NC(=O)C2CCCN2C(=O)c2cccs2)c(=O)n(-c2ccccc2)n1C (centres undefined),–,–,–,–,–
CC1CN(S(=O)(=O)c2cccc(C(=O)OCC(=O)c3cccs3)c2)CC(C)O1 (centres undefined),–,–,–,–,–
Cc1ccc(N=Nc2c(N)[nH]n3c(=O)cc(-c4ccccc4)nc23)cc1,·,–,·,–,·
CC(OC(=O)C(NC(=O)c1ccco1)C(C)C)C(=O)Nc1ncc(Cl)cc1Cl (centres undefined),·,–,·,–,·
CCOC(=O)C1(Nc2nccs2)Sc2ccccc2NC1=O (centres undefined),–,–,–,–,16
CC(=O)Nc1ccc(S(=O)(=O)N2CCN(c3nc(NC4CCCC4)c4ccccc4n3)CC2)cc1,11,1.5,–,1.5,1.4
O=C(NCC(c1cccs1)N1CCOCC1)c1ccccc1NS(=O)(=O)c1ccc(Br)cc1 (centres undefined),·,–,·,–,·
COc1ccc(C(=O)n2c(-c3ccco3)nc3ccccc32)cc1,–,–,–,–,24
COc1ccc(CCn2c(N)c(C(=O)NCc3ccco3)c3nc4ccccc4nc32)cc1,·,–,·,–,·
C/C(=N\OC(=O)c1ccccc1F)c1nccs1,·,–,·,–,·

# From PubChem
